Data as given in ChEMBL document CHEMBL1165858, “Synthesis and biological evaluation of beta-chloro vinyl chalcones as inhibitors of TNF-alpha and IL-6 with antimicrobial activity” (Eur J Med Chem, 2010).
≈ marks a conversion by molar mass, not a printed value. Calls of active or inactive are those of the source. The calls are words filed in the database; no cut-off is given here.

What was measured:
Staphylococcus aureus = assay: Antibacterial activity against Staphylococcus aureus NCIM 2120 at > 100 […] after 24 hrs by disc diffusion method; assay type: functional, organism-based
Klebsiella pneumoniae = assay: Antibacterial activity against Klebsiella pneumoniae NCIM 5082 at > 100 […] after 24 hrs by disc diffusion method; assay type: functional, organism-based
Proteus vulgaris = assay: Antibacterial activity against Proteus vulgaris NCIM 2813 after 24 hrs by disc diffusion method; assay type: functional; settings: for MIC: Proteus vulgaris, NCIM 2813, 24 h
Summary of the method: (§1)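 Paper disc diffusion (6.25 mm Whatman no.1 discs, dry-heat sterilized at 140 °C for 1 h) loaded with compounds at different concentrations in DMSO. Discs were placed in triplicate on nutrient agar seeded with fresh bacterial culture and incubated at 37 °C for 24 h, with solvent and growth controls. Zones of inhibition (mm) and MIC, the concentration completely inhibiting growth, were recorded.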

Aspergillus fumigatus = assay: Antibacterial activity against Aspergillus fumigatus NCIM 902 at > 100 […] after 72 hrs by disc diffusion method; assay type: functional, organism-based
Aspergillus niger [1] = assay: Antibacterial activity against Aspergillus niger NCIM 545 at > 100 […] after 72 hrs by disc diffusion method; assay type: functional, organism-based
Trichoderma viride = assay: Antibacterial activity against Trichoderma viride TT at > 100 […] after 72 hrs by disc diffusion method; assay type: functional, organism-based
Candida albicans = assay: Antibacterial activity against Candida albicans NCIM 3100 at > 100 […] after 72 hrs by disc diffusion method; assay type: functional, organism-based
Penicillium chrysogenum = assay: Antibacterial activity against Penicillium chrysogenum NCIM 707 at > 100 […] after 72 hrs by disc diffusion method; assay type: functional, organism-based
THP-1 [2] = assay: Antiinflammatory activity in human THP1 cells assessed as inhibition of LPS-induced TNFalpha secretion at 10 uM treated 30 mins before LPS challenge measured after 24 hrs by ELISA relative to control; assay type: functional
Summary of the method: (§2)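 THP-1 cells were grown in RPMI 1640 with 10% FBS and penicillin/streptomycin, then differentiated with PMA. Compound or vehicle (0.5% DMSO) was added for 30 min at 37 °C, followed by LPS (E. coli 0127:B8, final 1 µg/mL). After 24 h at 37 °C in 5% CO2, TNF-α and IL-6 in the supernatants were quantified by ELISA. Values are the mean of n = 2.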

THP-1 [3] = assay: Antiinflammatory activity in human THP1 cells assessed as inhibition of LPS-induced IL-6 secretion at 10 uM treated 30 mins before LPS challenge measured after 24 hrs by ELISA relative to control; assay type: functional; summary of the method: as §2
[4] = Cytotoxicity against […] at 10 uM; assay type: cell-based
Bacillus subtilis [5] = assay: Antibacterial activity against Bacillus subtilis NCIM 2546 after 24 hrs by disc diffusion method; assay type: functional; summary of the method: as §1
Escherichia coli [6] = assay: Antibacterial activity against Escherichia coli NCIM 2065 after 24 hrs by disc diffusion method; assay type: functional; summary of the method: as §1
Aspergillus niger [7] = assay: Antibacterial activity against Aspergillus niger NCIM 545 after 72 hrs by disc diffusion method; assay type: functional
Summary of the method: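 Agar disc diffusion against fungi. Fungi were maintained on potato dextrose agar at (25 ± 2) °C for five days before use. Compounds were dissolved in DMSO (10 mg/mL initial solutions) and loaded on discs placed on freshly seeded plates alongside a solvent control disc. Plates were held at 4 °C for 24 h for diffusion, then incubated at 37 ± 5 °C for 72 h. Zones of inhibition (mm) and MICs were recorded.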

Bacillus subtilis [8] = assay: Antibacterial activity against Bacillus subtilis NCIM 2546 at > 100 […] after 24 hrs by disc diffusion method; assay type: functional, organism-based
Escherichia coli [9] = assay: Antibacterial activity against Escherichia coli NCIM 2065 at > 100 […] after 24 hrs by disc diffusion method; assay type: functional, organism-based

With COc1cc(O)c(C(=O)/C=C/C=C(\Cl)c2cccc(Cl)c2)c(OC)c1 the MIC (Staphylococcus aureus) was “inactive”, the MIC (Klebsiella pneumoniae) was “inactive” and the “inhibition zone (IZ)” value (Proteus vulgaris) was 18 mm. The MIC (Proteus vulgaris) was 25 µg/mL (≈ 65.9 µM), the MIC (Aspergillus fumigatus) was “inactive” and the MIC (Aspergillus niger [1]) was “inactive”. For the same molecule, the MIC (Trichoderma viride) was “inactive”, the MIC (Candida albicans) was “inactive” and the MIC (Penicillium chrysogenum) was “inactive”. For the same molecule, the inhibition at 10 µM (THP-1 [2]) was 0%, the inhibition at 10 µM (THP-1 [3]) was 31% and the Activity [4] was “Non-toxic”. The “inhibition zone (IZ)” value (Bacillus subtilis [5]) was 12 mm, the “inhibition zone (IZ)” value (Escherichia coli [6]) was 16 mm and the MIC (Escherichia coli [6]; Escherichia coli, NCIM 2065, 24 h) was 50 µg/mL (≈ 132 µM).

In the case of COc1ccc(/C(Cl)=C/C=C/C(=O)c2c(O)cc(OC)cc2OC)cc1, the MIC (Staphylococcus aureus) is reported as “inactive”, the MIC (Klebsiella pneumoniae) is reported as “inactive” and the “inhibition zone (IZ)” value (Proteus vulgaris) is reported as 17 mm. For the same molecule, the MIC (Proteus vulgaris) was 50 µg/mL (≈ 133 µM), the MIC (Aspergillus fumigatus) was “inactive” and the “inhibition zone (IZ)” value (Aspergillus niger [7]) was 16 mm. The MIC (Aspergillus niger [7]; Aspergillus niger, NCIM 545, 72 h) was 50 µg/mL (≈ 133 µM), the MIC (Trichoderma viride) was “inactive” and the MIC (Candida albicans) was “inactive”. The MIC (Penicillium chrysogenum) was “inactive”, the inhibition at 10 µM (THP-1 [2]) was 18% and the inhibition at 10 µM (THP-1 [3]) was 78%. The Activity [4] was “Non-toxic”, the MIC (Bacillus subtilis [8]) was “inactive” and the MIC (Escherichia coli [9]) was “inactive”.
